The source made the active and inactive calls. The rule behind the calls is not given here.
Key:
MCF7 [1] = test: Induction of apoptosis in human MCF7 assessed as late apoptotic cells at 20 uM after 10 hrs by FITC-annexin V/propidium iodide staining-based flow cytometric analysis (reference value: 1.95%); assay type: functional
MCF7 [2] = test: Induction of apoptosis in human MCF7 assessed as early apoptotic cells at 20 uM after 15 hrs by FITC-annexin V/propidium iodide staining-based flow cytometric analysis (reference value: 2.38%); assay type: functional
A549 [3] = test: Cytotoxicity against human A549 cells assessed as growth inhibition after 72 hrs by MTT assay; assay type: functional, cell-based; conditions: A549, 72 h
MCF7 [4] = test: Induction of apoptosis in human MCF7 assessed as viable cells at 20 uM after 15 hrs by FITC-annexin V/propidium iodide staining-based flow cytometric analysis (reference value: 93.8%); assay type: functional; conditions: MCF7, 15 h, read-out: Activity
MCF7 [5] = test: Induction of apoptosis in human MCF7 assessed as necrotic cells at 20 uM after 10 hrs by FITC-annexin V/propidium iodide staining-based flow cytometric analysis (reference value: 1.86%); assay type: functional
MCF7 [6] = test: Reversal of hyperpolarized mitochondrial membrane potential in human MCF7 cells assessed as cells with vital and intact mitochondrial membranes at 10 uM after 12 hrs by JC1 staining-based flow cytometric analysis; assay type: functional
Procedure, shortened: (§1)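 MCF-7 cells treated 12 h (5, 10 or 20 µM), then stained with JC-1. Depolarization read as the ratio of green J-monomer to red J-aggregate fluorescence.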

MCF7 [7] = test: Cytotoxicity against human MCF7 cells assessed as growth inhibition after 72 hrs by MTT assay; assay type: functional, cell-based; conditions: MCF7, 72 h
[8] = molecular target: T1, [Pyruvate dehydrogenase (acetyl-transferring)] kinase isozyme 1, mitochondrial (Homo sapiens, UniProt Q15118); test: Inhibition of PDK1 in human MCF7 cells assessed as increase in ratio of oxygen consumption rate to extracellular acidification rate at 20 uM after 12 hrs; assay type: cell-based
T1 sequence (Q15118 whole entry): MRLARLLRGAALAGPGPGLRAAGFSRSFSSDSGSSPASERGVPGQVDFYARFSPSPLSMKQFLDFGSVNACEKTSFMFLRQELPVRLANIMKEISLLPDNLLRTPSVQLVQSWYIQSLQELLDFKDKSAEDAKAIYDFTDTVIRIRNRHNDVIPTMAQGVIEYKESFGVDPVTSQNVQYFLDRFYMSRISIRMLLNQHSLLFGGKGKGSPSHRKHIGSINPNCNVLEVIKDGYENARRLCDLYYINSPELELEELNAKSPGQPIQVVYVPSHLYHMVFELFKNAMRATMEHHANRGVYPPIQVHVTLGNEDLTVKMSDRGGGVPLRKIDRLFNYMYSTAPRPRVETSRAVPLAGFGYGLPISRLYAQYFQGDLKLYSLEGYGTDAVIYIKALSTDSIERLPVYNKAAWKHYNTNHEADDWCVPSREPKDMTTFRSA
Procedure, shortened: (§2)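 MCF-7 cells at 2.7×10⁴ cells/well in XF24 plates, attached, then grown 24 h at 37 °C in 5% CO2. Treated 12 h at 5, 10 or 20 µM, rinsed into glycolysis stress-test medium and held 1 h at 37 °C without CO2. OCR, ECAR and PPR then measured on a Seahorse XFe24 analyser. Significance P < 0.05 versus untreated control.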

[9] = molecular target: T1, [Pyruvate dehydrogenase (acetyl-transferring)] kinase isozyme 1, mitochondrial; test: Inhibition of PDK1 in human MCF7 cells assessed as increase in oxygen consumption rate at 5 to 20 uM after 12 hrs; assay type: cell-based; procedure, shortened: as §2
MCF7 [10] = test: Induction of apoptosis in human MCF7 assessed as necrotic cells at 20 uM after 5 hrs by FITC-annexin V/propidium iodide staining-based flow cytometric analysis (reference value: 1.86%); assay type: functional
MCF7 [11] = test: Induction of apoptosis in human MCF7 assessed as early apoptotic cells at 20 uM after 10 hrs by FITC-annexin V/propidium iodide staining-based flow cytometric analysis (reference value: 2.38%); assay type: functional
MCF7 [12] = test: Induction of apoptosis in human MCF7 assessed as viable cells at 20 uM after 5 hrs by FITC-annexin V/propidium iodide staining-based flow cytometric analysis (reference value: 93.8%); assay type: functional; conditions: MCF7, 5 h, read-out: Activity
[13] = molecular target: T1, [Pyruvate dehydrogenase (acetyl-transferring)] kinase isozyme 1, mitochondrial; test: Inhibition of PDK1 in human MCF7 cells assessed as decrease in lactate production at 5 to 20 uM after 12 hrs; assay type: cell-based
A549 [14] = test: Cytotoxicity against human A549 cells assessed as growth inhibition at 40 uM after 72 hrs by MTT assay relative to control; assay type: functional, cell-based
MCF7 [15] = test: Induction of apoptosis in human MCF7 assessed as viable cells at 20 uM by FITC-annexin V/propidium iodide staining-based flow cytometric analysis; assay type: functional, cell-based; conditions: TDE = time-dependent effect
[16] = Cytotoxicity against human MCF10A cells assessed as growth inhibition at 20 uM after 72 hrs by MTT assay relative to control; assay type: cell-based, MCF-10A; conditions: read-out: GI
MCF7 [17] = test: Induction of apoptosis in human MCF7 assessed as viable cells at 20 uM after 10 hrs by FITC-annexin V/propidium iodide staining-based flow cytometric analysis (reference value: 93.8%); assay type: functional; conditions: MCF7, 10 h, read-out: Activity
MCF7 [18] = test: Reversal of hyperpolarized mitochondrial membrane potential in human MCF7 cells assessed as cells with vital and intact mitochondrial membranes at 5 uM after 12 hrs by JC1 staining-based flow cytometric analysis; assay type: functional; procedure, shortened: as §1
MCF7 [19] = test: Reversal of hyperpolarized mitochondrial membrane potential in human MCF7 cells after 12 hrs by JC1 staining-based flow cytometric analysis; assay type: functional, cell-based
[20] = molecular target: T1, [Pyruvate dehydrogenase (acetyl-transferring)] kinase isozyme 1, mitochondrial; test: Inhibition of recombinant N-terminal 6xHis-SUMO-tagged human PDK1 (29 to 436 residues) expressed in Escherichia coli BL-21 assessed as suppression of PDC phosphorylation at S293 at 50 uM after 30 mins by Western blot method
MCF7 [21] = test: Cytotoxicity against human MCF7 cells assessed as growth inhibition at 20 uM after 72 hrs by IncuCyte Zoom live cells imaging method; assay type: functional, cell-based
[22] = molecular target: T1, [Pyruvate dehydrogenase (acetyl-transferring)] kinase isozyme 1, mitochondrial; test: Inhibition of PDK1 in human MCF7 cells assessed as decrease in extracellular acidification rate after 12 hrs; assay type: cell-based; procedure, shortened: as §2
MCF7 [23] = test: Cytotoxicity against human MCF7 cells assessed as growth inhibition at 40 uM after 72 hrs by MTT assay relative to control; assay type: functional, cell-based
Sus scrofa [24] = species: Sus scrofa; test: Activation of pig heart PDC assessed as production of NADH at 50 uM in presence of ATP
Procedure, shortened: (§3)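 Pig heart PDC (80 µg/ml, carrying intrinsic PDK activity) preincubated 40 min at 37 °C in Mops pH 7.20 buffer with NaF, acetyl-CoA, NADH and DTT. Kinase step 3 min at 37 °C with 55 µM ADP and 100 µM ATP, or no ATP. Stopped with ADP/pyruvate. Residual PDC activity then read as NADH formation at 340 nm, 37 °C, in Tris pH 7.8 with TPP, NAD+, pyruvate and CoA.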

A549 [25] = test: Cytotoxicity against human A549 cells assessed as growth inhibition at 20 uM after 72 hrs by IncuCyte Zoom live cells imaging method; assay type: functional, cell-based
MCF7 [26] = test: Induction of apoptosis in human MCF7 assessed as late apoptotic cells at 20 uM after 15 hrs by FITC-annexin V/propidium iodide staining-based flow cytometric analysis (reference value: 1.95%); assay type: functional
[27] = Cytotoxicity against human MCF10A cells assessed as growth inhibition at 10 uM after 72 hrs by MTT assay relative to control; assay type: cell-based, MCF-10A; conditions: read-out: GI
MCF7 [28] = test: Induction of apoptosis in human MCF7 assessed as late apoptotic cells at 20 uM after 5 hrs by FITC-annexin V/propidium iodide staining-based flow cytometric analysis (reference value: 1.95%); assay type: functional
Sus scrofa [29] = species: Sus scrofa; test: Activation of pig heart PDC assessed as production of NADH at 50 uM in absence of ATP; procedure, shortened: as §3
[30] = molecular target: T1, [Pyruvate dehydrogenase (acetyl-transferring)] kinase isozyme 1, mitochondrial; test: Binding affinity to recombinant N-terminal 6xHis-SUMO-tagged human PDK1 (29 to 436 residues) expressed in Escherichia coli BL-21 by isothermal titration calorimetric method
Procedure, shortened: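 Ligand titrated into PDK1 (10 or 20 µM) by ITC at 25 °C, 2.5 µL injections into a 300 µL cell. Protein is His-SUMO-tagged, co-expressed with GroEL/GroES in E. coli BL-21, purified by Ni-IMAC and gel filtration.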

MCF7 [31] = test: Induction of mitochondrial membrane potential depolarization in human MCF7 cells at 40 uM after 12 hrs by TMRM staining-based assay; assay type: functional, cell-based
MCF7 [32] = test: Induction of apoptosis in human MCF7 assessed as early apoptotic cells at 20 uM after 5 hrs by FITC-annexin V/propidium iodide staining-based flow cytometric analysis (reference value: 2.38%); assay type: functional
MCF7 [33] = test: Reversal of hyperpolarized mitochondrial membrane potential in human MCF7 cells assessed as cells with vital and intact mitochondrial membranes at 20 uM after 12 hrs by JC1 staining-based flow cytometric analysis; assay type: functional; procedure, shortened: as §1
[34] = molecular target: T1, [Pyruvate dehydrogenase (acetyl-transferring)] kinase isozyme 1, mitochondrial; test: Inhibition of recombinant N-terminal 6xHis-SUMO-tagged human PDK1 (29 to 436 residues) expressed in Escherichia coli BL-21 assessed as activation of PDC at 50 uM
[35] = molecular target: T1, [Pyruvate dehydrogenase (acetyl-transferring)] kinase isozyme 1, mitochondrial; test: Inhibition of PDK1 in human MCF7 cells assessed as increase in oxygen consumption rate at 40 uM after 12 hrs; assay type: cell-based
MCF7 [36] = test: Induction of apoptosis in human MCF7 assessed as necrotic cells at 20 uM after 15 hrs by FITC-annexin V/propidium iodide staining-based flow cytometric analysis (reference value: 1.86%); assay type: functional
MCF7 [37] = test: Reversal of hyperpolarized mitochondrial membrane potential in human MCF7 cells assessed as J-monomer/J-aggregate ratio at 20 uM after 12 hrs by JC1 staining-based flow cytometric analysis; assay type: functional; procedure, shortened: as §1
[38] = molecular target: T1, [Pyruvate dehydrogenase (acetyl-transferring)] kinase isozyme 1, mitochondrial; test: Inhibition of PDK1 in human MCF7 cells assessed as decrease in proton production rate after 12 hrs; assay type: cell-based; procedure, shortened: as §2
[39] = molecular target: T1, [Pyruvate dehydrogenase (acetyl-transferring)] kinase isozyme 1, mitochondrial; test: Inhibition of recombinant N-terminal 6xHis-SUMO-tagged human PDK1 (29 to 436 residues) expressed in Escherichia coli BL-21 assessed as phosphorylation of RYHGHSMSDP at 50 uM after 30 mins by Kinase-Glo luminescent assay

Work on O=C(Nc1ccc(Cl)c(C(F)(F)F)c1)C(Cl)Cl yielded an Activity (MCF7 [1]) of 11.8%, an Activity (MCF7 [2]) of 2.65% and an IC50 (A549 [3]) of 7.46 µM. For the same molecule, the viability at 20 µM (MCF7 [4]) was 78.2%, the Activity (MCF7 [5]) was 3.47% and the Activity (MCF7 [6]) was 65%. For the same molecule, the IC50 (MCF7 [7]) was 3.12 µM, the inhibition [8] was “Active” and the inhibition [9] was “Dose-dependent effect”. For the same molecule, the Activity (MCF7 [10]) was 5.41%, the Activity (MCF7 [11]) was 2.88% and the viability at 20 µM (MCF7 [12]) was 82.4%. For the same molecule, the inhibition [13] was “Active”, the “growth inhibition (GI)” value (A549 [14]) was “Active” and the Activity (MCF7 [15]) was “tde”. The inhibition at 72 h, 20 µM [16] was 10.3%, the viability at 20 µM (MCF7 [17]) was 81.9% and the Activity (MCF7 [18]) was 79.7%. For the same molecule, the Activity (MCF7 [19]) was “Dose-dependent effect”, the inhibition [20] was “Active” and the “growth inhibition (GI)” value (MCF7 [21]) was “Active”. For the same molecule, the inhibition [22] was “Dose-dependent effect”, the “growth inhibition (GI)” value (MCF7 [23]) was “Active” and the Activity (Sus scrofa [24]) was “inactive”. For the same molecule, the “growth inhibition (GI)” value (A549 [25]) was “Active”, the Activity (MCF7 [26]) was 14.2% and the inhibition at 72 h, 10 µM [27] was 3.51%. For the same molecule, the Activity (MCF7 [28]) was 10.2%, the Activity (Sus scrofa [29]) was “Active” and the Kd [30] was 40.8 µM. The Activity (MCF7 [31]) was “Active”, the Activity (MCF7 [32]) was 1.98% and the Activity (MCF7 [33]) was 46.8%. For the same molecule, the inhibition [34] was “Active”, the inhibition [35] was “inactive” and the Activity (MCF7 [36]) was 4.96%. The Ratio (MCF7 [37]) was 1.69, the inhibition [38] was “Dose-dependent effect” and the inhibition [39] was “Active”.

Source: ChEMBL document CHEMBL3813671, “Unexpected Discovery of Dichloroacetate Derived Adenosine Triphosphate Competitors Targeting Pyruvate Dehydrogenase Kinase To Inhibit Cancer Proliferation” (J Med Chem, 2016)
